Measured values taken from ChEMBL document CHEMBL3243941, “Hydrolysis of 3-chloro-3-cephems. Intramolecular nucleophilic attack in cefaclor” (J Med Chem, 1977).
Converted amounts (≈) assume the structure as drawn.

Tests used:
Escherichia coli = test: Antibacterial activity against Escherichia coli N10 assessed as growth inhibition; format: functional
Shigella sp. = test: Antibacterial activity against Shigella sp. N9 assessed as growth inhibition; format: functional
[1] = Antibacterial activity against Salmonella heidelberg X514 assessed as growth inhibition; format: functional, Salmonella enterica subsp. enterica serovar Heidelberg; conditions: Salmonella enterica
Klebsiella pneumoniae = test: Antibacterial activity against Klebsiella pneumoniae X26 assessed as growth inhibition; format: functional
Klebsiella aerogenes = test: Antibacterial activity against Enterobacter aerogenes X68 assessed as growth inhibition; format: functional
[2] = Hydrolytic stability of the compound assessed as beta-lactum ring opening rate at pH 10 at 35 degC by UV method; format: physicochemical; conditions: buffer
Method in brief: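 Pseudo-first-order rate constants for β-lactam ring opening, measured by UV at pH 10.0 and 35 °C and reported as k_obsd (s−1).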

Question: Which MIC (Escherichia coli) does the source give for `O=C(Cc1cccs1)N[C@@H]1C(=O)N2C(C(=O)O)=C(Cl)CS[C@H]12` here?
Answer: 21.2 µg/mL (≈ 59.1 µM)

Question: And the MIC (Shigella sp.)?
Answer: 17.5 µg/mL (≈ 48.8 µM)

Question: And the MIC [1]?
Answer: 0.9 µg/mL (≈ 2.51 µM)

Question: And the MIC (Klebsiella pneumoniae)?
Answer: 0.8 µg/mL (≈ 2.23 µM)

Question: And the MIC (Klebsiella aerogenes)?
Answer: 0.9 µg/mL (≈ 2.51 µM)

Question: What about the k obsd [2] of the same molecule?
Answer: 0.000131 s⁻¹

Question: For `CC1=C(C(=O)O)N2C(=O)[C@@H](NC(=O)Cc3cccs3)[C@H]2SC1`, which MIC (Escherichia coli) is on record?
Answer: 116 µg/mL (≈ 343 µM)

Question: What about the MIC (Shigella sp.) of the same molecule?
Answer: 120 µg/mL (≈ 355 µM)

Question: What about the MIC [1] of the same molecule?
Answer: 29 µg/mL (≈ 85.7 µM)

Question: What about the MIC (Klebsiella pneumoniae) of the same molecule?
Answer: 10 µg/mL (≈ 29.5 µM)

Question: And the MIC (Klebsiella aerogenes)?
Answer: 30 µg/mL (≈ 88.6 µM)

Question: And the k obsd [2]?
Answer: 1.07e-05 s⁻¹

Question: With `O=C(COc1ccccc1)N[C@@H]1C(=O)N2C(C(=O)O)=C(Cl)CS[C@H]12` as the molecule, how does the k obsd [2] read?
Answer: 0.000183 s⁻¹

Question: For `N[C@@H](C(=O)N[C@@H]1C(=O)N2C(C(=O)O)=C(Cl)CS[C@H]12)c1ccccc1` [CEFACLOR ANHYDROUS], which k obsd [2] is on record?
Answer: 0.000287 s⁻¹

Question: Which MIC (Escherichia coli) does the source give for `CC(=O)OCC1=C(C(=O)O)N2C(=O)[C@@H](NC(=O)Cc3cccs3)[C@H]2SC1` [CEPHALOTHIN] here?
Answer: 15 µg/mL (≈ 37.8 µM)

Question: What about the MIC (Shigella sp.) of the same molecule?
Answer: 14 µg/mL (≈ 35.3 µM)

Question: What about the MIC [1] of the same molecule?
Answer: 1 µg/mL (≈ 2.52 µM)

Question: And the MIC (Klebsiella pneumoniae)?
Answer: 1 µg/mL (≈ 2.52 µM)

Question: What about the MIC (Klebsiella aerogenes) of the same molecule?
Answer: 3 µg/mL (≈ 7.57 µM)

Question: What about the k obsd [2] of the same molecule?
Answer: 9.7e-05 s⁻¹
